Calls of active or inactive are those of the source. The rule behind the calls is not given here.
Columns and labels:
[1] = Toxicity in athymic nude mouse assessed as tissue and vasculature damage at 200 mg/kg, ip administered twice a week for 4 weeks; type: organism-based; conditions: in vivo, 672 h
Procedure, shortened: (§1)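 Athymic nude mice were split into five dose groups of 5 animals each: vehicle (90% PEG + 10% DMSO), 50, 100, 150 or 200 mg/kg in the same vehicle, given by injection. Survival and body weight were monitored through the study, with gross examination of major organs and the injection site. MTD was taken as the highest dose at which all animals survived.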

[2] = Toxicity in ip dose athymic nude mouse assessed as maximum tolerated dose administered twice a week for 4 weeks; type: organism-based; conditions: in vivo; procedure, shortened: as §1
[3] = Toxicity in athymic nude mouse assessed as localized inflammation at 200 mg/kg, ip administered twice a week for 4 weeks; type: organism-based; conditions: in vivo, 672 h; procedure, shortened: as §1
[4] = Toxicity in athymic nude mouse assessed as body weight loss at 200 mg/kg, ip administered twice a week for 4 weeks; type: organism-based; conditions: in vivo, 672 h; procedure, shortened: as §1
[5] = Toxicity in athymic nude mouse assessed as health deterioration at 100 mg/kg, ip administered twice a week for 4 weeks; type: organism-based; conditions: in vivo, 672 h; procedure, shortened: as §1
[6] = molecular target: Serine/threonine-protein kinase RIO2 (Homo sapiens) (UniProt Q9BVS4); test: Inhibition of RIOK2 in HUVEC at 0.05 to 0.25 uM; conditions: dose 0.05-0.25 µM
Procedure, shortened: (§2)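 HUVEC (ERG-positive normal primary endothelial cells) were treated at the same doses as VCaP cells, over a 0–0.25 μmol/L range. Read-outs were cell growth and endogenous ERG and RIOK2 protein levels.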

VCaP = test: Cytotoxicity against human VCaP cells assessed as inhibition of cell growth after 120 hrs by Cell Glow […] assay; type: functional, cell-based
HUVEC = test: Cytotoxicity against HUVEC assessed as inhibition of cell growth at 0.05 to 0.25 uM; type: cell-based; conditions: human, dose 0.05-0.25 µM; procedure, shortened: as §2

Serine/threonine-protein kinase RIO2 (Homo sapiens), sequence (Q9BVS4 whole entry, looked up): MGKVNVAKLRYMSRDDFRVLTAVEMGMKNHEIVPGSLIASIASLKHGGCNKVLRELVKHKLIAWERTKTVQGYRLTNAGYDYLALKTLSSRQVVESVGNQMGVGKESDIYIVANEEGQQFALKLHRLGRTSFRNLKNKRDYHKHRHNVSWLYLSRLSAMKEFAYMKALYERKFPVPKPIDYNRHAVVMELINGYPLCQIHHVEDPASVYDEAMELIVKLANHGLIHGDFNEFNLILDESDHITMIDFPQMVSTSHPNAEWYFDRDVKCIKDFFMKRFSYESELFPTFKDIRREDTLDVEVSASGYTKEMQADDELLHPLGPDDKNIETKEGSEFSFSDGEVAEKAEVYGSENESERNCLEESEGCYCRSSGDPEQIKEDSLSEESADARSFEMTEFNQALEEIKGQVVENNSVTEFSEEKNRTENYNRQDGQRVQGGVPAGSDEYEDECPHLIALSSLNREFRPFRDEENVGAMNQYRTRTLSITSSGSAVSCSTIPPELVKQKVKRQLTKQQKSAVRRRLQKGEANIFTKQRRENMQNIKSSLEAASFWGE

SMILES | MTD at 672 h [2] [mg/kg] | IC50 (VCaP; Homo sapiens, VCaP, 120 h) [nM] | IC50 (VCaP; vcap) [nM] | further results
CN(C)c1ccc(/N=N/c2ccccn2)c(O)c1 [listing 1 of 3 here] | 100 | – | – | Activity [1]: Toxic; Activity [3]: Toxic; Activity [4]: Toxic; Activity [5]: Non-Toxic
CN(C)c1ccc(/N=N/c2ccccn2)c(O)c1 [listing 2 of 3 here] | – | – | – | inhibition [6]: inactive
Oc1ccc2ccccc2c1/N=N/c1nccs1 | 150 | 170 | – | –
CN(C)c1ccc(/N=N/c2ccccn2)c(O)c1.CS(=O)(=O)O | – | – | 89 | Activity (HUVEC): Non-Toxic
CC(=O)C(=O)O.CN(C)c1ccc(/N=N/c2ccccn2)c(O)c1 | – | > 500 | – | –
CN(C)c1ccc(/N=N/c2ccccn2)c(O)c1 [listing 3 of 3 here] | – | – | > 500 | –

Reference: ChEMBL document CHEMBL4823327, “New Selective Inhibitors of ERG Positive Prostate Cancer: ERGi-USU-6 Salt Derivatives” (ACS Med Chem Lett, 2021)
